Assay results as given in ChEMBL document CHEMBL4043297, “Synthesis and Structure-Activity Relationships of the Novel Antimalarials 5-Pyridinyl-4(1 H)-Pyridones” (J Med Chem, 2018).
pIC50: −log10 of the molar value. In brackets after ≈: the same amount, converted by molar mass. One block for each molecule: values may come before it.

Experiments:
Plasmodium falciparum = experiment: Antimalarial activity against Plasmodium falciparum 3D7A infected in human RBC after 48 hrs by [3H]-hypoxanthine incorporation assay; format: functional
serum albumin = serum albumin (Homo sapiens, UniProt P02768); experiment: Binding affinity to human serum albumin by HPLC method; format: ADME; conditions: read-out: PB (converted)
[1] = Equilibrium solubility of compound in FaSSIF after 24 hrs by LC-MS method; format: physicochemical
[2] = Equilibrium solubility of compound in FeSSIF after 24 hrs by LC-MS method; format: physicochemical
[3] = Volume of distribution in CD1 mouse at […], iv as bolus dose by LC-MS/MS method; format: ADME, organism-based; conditions: in vivo
[4] = Clearance in CD1 mouse at […], iv as bolus dose by LC-MS/MS method; format: ADME, organism-based; conditions: in vivo
[5] = Half life in CD1 mouse at […], iv as bolus dose by LC-MS/MS method; format: ADME, organism-based; conditions: in vivo
[6] = Cmax in CD1 mouse at 11.512 mg/kg administered via oral gavage by LC-MS/MS method; format: ADME, organism-based; design: dose 11.512 mg/kg, route oral; conditions: in vivo, 11.51 mg/kg
Method in brief: (§1)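 Specific pathogen-free female CD1 (Hsd:ICR) mice, 8 to 10 weeks old. Each compound was given as an intravenous dose and an oral dose at the levels listed. Parameters reported: Vd, clearance, t1/2, Cmax, Tmax, AUC0-t, AUC∞ and %F.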

[7] = Tmax in CD1 mouse at 11.512 mg/kg administered via oral gavage by LC-MS/MS method; format: ADME, organism-based; conditions: in vivo
Method in brief: (§2)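 Specific pathogen-free female CD1 (Hsd:ICR) mice, 8–10 weeks old, housed in the institutional animal facility. Each compound was given intravenously at a low dose and orally at a higher dose. Vd, clearance, t1/2, Cmax, Tmax, AUC0-t, AUC∞ and %F were derived from plasma exposure after each route.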

[8] = AUC (0 to t) in CD1 mouse at 11.512 mg/kg administered via oral gavage by LC-MS/MS method; format: ADME, organism-based; conditions: in vivo; method in brief: as §1
[9] = AUC (infinity) in CD1 mouse at 11.512 mg/kg administered via oral gavage by LC-MS/MS method; format: ADME, organism-based; design: dose 11.512 mg/kg, time infinity, route oral; conditions: in vivo, 11.51 mg/kg; method in brief: as §1
[10] = Oral bioavailability in CD1 mouse at 11.512 mg/kg administered via gavage by LC-MS/MS method; format: ADME, organism-based; conditions: in vivo; method in brief: as §1
Plasmodium yoelii = experiment: Schizontocidal activity against Plasmodium yoelii infected in CD1 mouse administered via oral gavage as qd for 4 days starting 1 hr post infection by YOYO-1 dye-based flow cytometric method; format: functional
Method in brief: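 Blood schizontocidal activity was tested in a modified 4-day suppressive test in mice infected with P. yoelii. Four oral doses were given by gavage over four days.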

[11] = Volume of distribution in CD1 mouse at 1.45 mg/kg, iv as bolus dose by LC-MS/MS method; format: ADME, organism-based; conditions: in vivo; method in brief: as §2
[12] = Clearance in CD1 mouse at 1.45 mg/kg, iv as bolus dose by LC-MS/MS method; format: ADME, organism-based; conditions: in vivo; method in brief: as §1
[13] = Half life in CD1 mouse at 1.45 mg/kg, iv as bolus dose by LC-MS/MS method; format: ADME, organism-based; conditions: in vivo; method in brief: as §1
[14] = Cmax in CD1 mouse at 8.7 mg/kg administered via oral gavage by LC-MS/MS method; format: ADME, organism-based; design: dose 8.7 mg/kg, route oral; conditions: in vivo; method in brief: as §1
[15] = Tmax in CD1 mouse at 8.7 mg/kg administered via oral gavage by LC-MS/MS method; format: ADME, organism-based; conditions: in vivo; method in brief: as §2
[16] = AUC (0 to t) in CD1 mouse at 8.7 mg/kg administered via oral gavage by LC-MS/MS method; format: ADME, organism-based; conditions: in vivo; method in brief: as §1
[17] = AUC (infinity) in CD1 mouse at 8.7 mg/kg administered via oral gavage by LC-MS/MS method; format: ADME, organism-based; design: dose 8.7 mg/kg, route oral, time infinity; conditions: in vivo; method in brief: as §1
[18] = Oral bioavailability in CD1 mouse at 8.7 mg/kg administered via gavage by LC-MS/MS method; format: ADME, organism-based; conditions: in vivo; method in brief: as §2

Sequence of serum albumin (P02768 whole entry): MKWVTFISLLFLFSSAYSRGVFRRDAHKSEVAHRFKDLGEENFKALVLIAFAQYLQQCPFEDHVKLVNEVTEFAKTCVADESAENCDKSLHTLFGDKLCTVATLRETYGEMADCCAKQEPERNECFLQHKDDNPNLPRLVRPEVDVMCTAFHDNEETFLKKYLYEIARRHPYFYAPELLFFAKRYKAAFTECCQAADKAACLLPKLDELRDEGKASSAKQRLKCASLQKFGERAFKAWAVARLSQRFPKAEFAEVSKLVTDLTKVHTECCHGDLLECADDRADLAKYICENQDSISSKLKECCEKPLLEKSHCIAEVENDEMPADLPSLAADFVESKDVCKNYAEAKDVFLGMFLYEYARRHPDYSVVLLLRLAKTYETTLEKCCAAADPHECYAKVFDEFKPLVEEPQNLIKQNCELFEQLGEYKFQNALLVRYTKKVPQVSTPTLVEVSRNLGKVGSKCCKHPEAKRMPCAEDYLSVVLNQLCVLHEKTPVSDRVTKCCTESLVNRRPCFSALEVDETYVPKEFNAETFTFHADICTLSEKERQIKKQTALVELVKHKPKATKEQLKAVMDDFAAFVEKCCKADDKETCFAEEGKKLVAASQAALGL

pIC50 (Plasmodium falciparum): 8.00 | fraction unbound (serum albumin): 0.05 | solubility thermodynamic at 24 h [1]: < 1 µg/mL | solubility thermodynamic at 24 h [2]: 1.33 µg/mL (≈ 3.35 µM) | Vd [3]: 0.75 L/kg | clearance [4]: 0.26 mL/min/kg | half-life [5]: 33.8 h | Cmax [6]: 6380 ng/mL | Tmax [7]: 10 h | AUC(0-t) [8]: 204 µg·h/mL | AUC(0-inf) [9]: 226 µg·h/mL | bioavailability [10]: 30%
SMILES: Cc1[nH]c(C)c(-c2ccc(-c3ccc(C(F)(F)F)cc3F)nc2)c(=O)c1Cl
ED50 (Plasmodium yoelii): 0.08 mg/kg

pIC50 (Plasmodium falciparum): 7.47 | fraction unbound (serum albumin): 0.05 | Vd [11]: 1.11 L/kg | clearance [12]: 1.76 mL/min/kg | half-life [13]: 7.4 h | Cmax [14]: 8540 ng/mL | Tmax [15]: 1 h | AUC(0-t) [16]: 110 µg·h/mL | AUC(0-inf) [17]: 111 µg·h/mL | bioavailability [18]: 133%
SMILES: Cc1[nH]c(CO)c(-c2ccc(-c3ccc(OC(F)(F)F)cc3)nc2)c(=O)c1Cl
ED50 (Plasmodium yoelii): 0.4 mg/kg
